# Test results taken from ChEMBL document CHEMBL1156741, “Development of photoaffinity probes for gamma-secretase equipped with a nitrobenzenesulfonamide-type cleavable linker” (Bioorg Med Chem Lett, 2009).
# Active and inactive are the calls of the source. The rule behind the calls is not given here.
# Experiments:
# [1] = Inhibition of gamma-secretase assessed as inhibition of Abeta40 generation at 1 uM
# [2] = molecular target: T1, Gamma-secretase (Homo sapiens) (UniProt Q96BI3+Q9NZ42+Q8WW43+P49768+Q92542+P49810); assay: Binding affinity to gamma-secretase in human HeLa cell lysate assessed as presenilin 1 C-terminal fragment photolabeling by Western blotting; type: cell-free
# Outline: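 CHAPSO-solubilized HeLa cell lysate (about 150 µg) was mixed with the probe and photolabeled. PS1 CTF labeling was then detected by western blotting on nitrocellulose with chemiluminescence.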
# [3] = Inhibition of gamma-secretase assessed as inhibition of Abeta42 generation at 1 uM
# [4] = molecular target: T1, Gamma-secretase (Homo sapiens); assay: Binding affinity to gamma-secretase in human HeLa cell lysate assessed as biotinylated presenilin 1 C-terminal fragment by Western blotting in absence of 2-mercaptoethanol; type: cell-free
# Outline: (§1)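 Streptavidin sepharose beads carrying biotinylated proteins captured after photolabeling were treated in carbonate buffer (pH 9.2) with 2% SDS, with or without 3% 2-mercaptoethanol, for 4 h at 20 °C. Proteins were transferred to nitrocellulose and detected by western blotting with chemiluminescence.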
# [5] = molecular target: T1, Gamma-secretase (Homo sapiens); assay: Binding affinity to gamma-secretase in human HeLa cell lysate assessed as biotinylated presenilin 1 C-terminal fragment by Western blotting in presence of 2-mercaptoethanol; type: cell-free; outline: as §1
SMILES,inhibition [1],Activity [2],inhibition [3],Activity [4],Activity [5]
C[C@H](NC(=O)[C@@H](NC(=O)Cc1cc(F)cc(F)c1)c1ccccc1)C(=O)NCc1ccc(C(=O)c2ccc(CNCCCCCCCC(=O)NCCCN(C)S(=O)(=O)c3ccc(C(=O)NCCCCCC(=O)CCCC[C@@H]4SC[C@@H]5NC(=O)N[C@@H]54)cc3[N+](=O)[O-])cc2)cc1,62.8%,Active,66.2%,inactive,Active
C[C@H](NC(=O)[C@@H](NC(=O)Cc1cc(F)cc(F)c1)c1ccccc1)C(=O)NCc1ccc(C(=O)c2ccc(CNCCCCCC(=O)NCCCN(C)S(=O)(=O)c3ccc(C(=O)NCCCCCC(=O)CCCC[C@@H]4SC[C@@H]5NC(=O)N[C@@H]54)cc3[N+](=O)[O-])cc2)cc1,54.9%,Active,60.2%,,
C[C@H](NC(=O)[C@@H](NC(=O)Cc1cc(F)cc(F)c1)c1ccccc1)C(=O)NCc1ccc(C(=O)c2ccc(CNCCCCCC(=O)NCCCCCCCN(C)S(=O)(=O)c3ccc(C(=O)NCCCCCC(=O)CCCC[C@@H]4SC[C@@H]5NC(=O)N[C@@H]54)cc3[N+](=O)[O-])cc2)cc1,78.2%,Active,59.3%,,
C[C@H](NC(=O)[C@@H](NC(=O)Cc1cc(F)cc(F)c1)c1ccccc1)C(=O)NCc1ccc(C(=O)c2ccc(CNCC(=O)NCCCCCCCN(C)S(=O)(=O)c3ccc(C(=O)NCCCCCC(=O)CCCC[C@@H]4SC[C@@H]5NC(=O)N[C@@H]54)cc3[N+](=O)[O-])cc2)cc1,81.9%,Active,77%,,

# Other lines, results leading:
inhibition [1],Activity [2],inhibition [3],Activity [4],Activity [5],SMILES
62.3%,Active,89.3%,,,C[C@H](NC(=O)[C@@H](NC(=O)Cc1cc(F)cc(F)c1)c1ccccc1)C(=O)NCc1ccc(C(=O)c2ccc(CNCCCCCCCC(=O)NCCCCCCCN(C)S(=O)(=O)c3ccc(C(=O)NCCCCCC(=O)CCCC[C@@H]4SC[C@@H]5NC(=O)N[C@@H]54)cc3[N+](=O)[O-])cc2)cc1
77.4%,,76.3%,,,C[C@H](NC(=O)Cc1cc(F)cc(F)c1)C(=O)N[C@H](C(=O)OC(C)(C)C)c1ccccc1
